Measurements: PMC8929358 (Pharmacology Research & Perspectives, 2021)

Key:
UGT 2B7 = target: T1, UGT 2B7 (Homo sapiens, UniProt P16662); assay: Glucuronidation of opicapone by recombinant UGT2B7; type: in vitro ADME; details: 20 μM opicapone
T1 sequence (P16662 24-529): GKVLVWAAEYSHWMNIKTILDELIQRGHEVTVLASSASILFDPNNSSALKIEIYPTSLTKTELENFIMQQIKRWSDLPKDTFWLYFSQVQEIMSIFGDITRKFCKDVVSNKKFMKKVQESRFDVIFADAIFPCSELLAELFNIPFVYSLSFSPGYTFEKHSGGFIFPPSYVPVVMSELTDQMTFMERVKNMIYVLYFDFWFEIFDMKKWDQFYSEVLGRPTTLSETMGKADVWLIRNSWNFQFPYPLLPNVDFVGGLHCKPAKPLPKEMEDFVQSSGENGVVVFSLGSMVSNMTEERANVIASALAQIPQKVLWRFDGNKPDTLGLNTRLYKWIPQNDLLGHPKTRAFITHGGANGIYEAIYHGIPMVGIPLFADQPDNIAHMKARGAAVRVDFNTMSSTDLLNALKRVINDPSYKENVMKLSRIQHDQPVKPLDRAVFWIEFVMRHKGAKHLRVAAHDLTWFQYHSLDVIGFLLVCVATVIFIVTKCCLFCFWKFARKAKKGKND

UGT 2B17 = target: T2, UGT 2B17 (Homo sapiens, UniProt O75795); assay: Glucuronidation of opicapone by recombinant UGT2B17; type: in vitro ADME; details: 20 μM opicapone; incubation period of 60 min
T2 sequence (O75795 24-530): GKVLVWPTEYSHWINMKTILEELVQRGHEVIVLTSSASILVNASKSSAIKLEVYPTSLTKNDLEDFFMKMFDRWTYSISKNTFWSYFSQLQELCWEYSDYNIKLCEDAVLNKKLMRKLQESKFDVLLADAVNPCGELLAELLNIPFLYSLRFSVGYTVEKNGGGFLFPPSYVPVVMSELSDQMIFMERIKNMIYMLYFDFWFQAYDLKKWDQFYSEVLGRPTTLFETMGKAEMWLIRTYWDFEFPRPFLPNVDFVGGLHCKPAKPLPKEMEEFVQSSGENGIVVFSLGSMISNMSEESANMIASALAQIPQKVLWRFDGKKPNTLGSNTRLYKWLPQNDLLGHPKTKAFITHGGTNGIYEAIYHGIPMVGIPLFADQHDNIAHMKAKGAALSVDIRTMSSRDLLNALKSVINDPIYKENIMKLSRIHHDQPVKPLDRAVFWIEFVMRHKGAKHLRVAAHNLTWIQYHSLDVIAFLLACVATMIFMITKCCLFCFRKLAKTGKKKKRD

[1] = low solubility compound; ref unpublished information; cited from earlier work
[2] = type: in vivo, rat; details: oral 100 mg/kg
In short: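 In Sprague Dawley rats given 100 mg/kg [14C]-labelled compound (100 μCi/kg) orally in 0.2% HPMC, heparinized blood was taken by cardiac puncture at 2–168 h. Plasma was precipitated with MeOH/ACN (50:50), dried under N2 and reconstituted. Urine (0–6, 6–24 h) and feces (0–12, 12–24, 24–48 h) were pooled and stored at −80°C. Analysis used accurate-mass LC-MS with offline radiodetection.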

[3] = Sulfate conjugation of opicapone in human intestinal S9; type: in vitro ADME; details: human intestinal S9 fraction (HIS9), pH 7.4
UGT1A4 = target: T3, UGT1A4 (Homo sapiens, UniProt P22310); assay: Glucuronidation of opicapone by recombinant UGT1A4; type: in vitro ADME; details: 20 μM opicapone; incubation period of 60 min
T3 sequence (P22310 29-534): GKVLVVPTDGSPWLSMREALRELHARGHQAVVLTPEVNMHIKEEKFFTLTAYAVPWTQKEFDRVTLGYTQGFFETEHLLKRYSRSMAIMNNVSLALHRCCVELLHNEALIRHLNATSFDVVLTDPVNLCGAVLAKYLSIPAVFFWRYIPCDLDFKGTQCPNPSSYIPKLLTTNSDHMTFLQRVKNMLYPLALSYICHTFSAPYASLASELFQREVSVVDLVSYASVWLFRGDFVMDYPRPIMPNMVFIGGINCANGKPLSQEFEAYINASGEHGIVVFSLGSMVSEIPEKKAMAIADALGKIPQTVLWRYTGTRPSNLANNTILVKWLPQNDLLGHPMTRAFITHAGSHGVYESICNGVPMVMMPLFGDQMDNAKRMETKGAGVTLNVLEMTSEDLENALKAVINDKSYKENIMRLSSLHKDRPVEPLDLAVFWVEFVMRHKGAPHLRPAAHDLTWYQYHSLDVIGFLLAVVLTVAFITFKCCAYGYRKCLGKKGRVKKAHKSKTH

[4] = healthy subjects; oral; cited from earlier work
UGT1A6 = target: T4, UGT1A6 (Homo sapiens, UniProt P19224); assay: Glucuronidation of opicapone by recombinant UGT1A6; type: in vitro ADME
T4 sequence (P19224 27-532): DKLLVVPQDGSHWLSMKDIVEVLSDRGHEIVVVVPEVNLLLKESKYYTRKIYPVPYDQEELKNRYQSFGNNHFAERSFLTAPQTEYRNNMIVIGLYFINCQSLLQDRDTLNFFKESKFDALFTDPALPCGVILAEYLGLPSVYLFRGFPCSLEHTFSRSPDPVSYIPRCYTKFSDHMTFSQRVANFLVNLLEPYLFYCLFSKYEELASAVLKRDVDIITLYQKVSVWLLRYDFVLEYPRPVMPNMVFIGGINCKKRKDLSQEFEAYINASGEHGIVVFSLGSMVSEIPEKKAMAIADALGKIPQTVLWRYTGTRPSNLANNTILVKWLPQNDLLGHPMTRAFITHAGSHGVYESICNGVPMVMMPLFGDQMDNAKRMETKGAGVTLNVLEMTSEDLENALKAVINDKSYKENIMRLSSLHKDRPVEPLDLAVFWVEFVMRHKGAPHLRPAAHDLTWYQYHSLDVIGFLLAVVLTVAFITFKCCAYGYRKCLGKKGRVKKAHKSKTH

[5] = type: in vivo, rat; details: rat, plasma, po, 1 g/kg
[6] = Sulfate conjugation of opicapone in human liver S9; type: in vitro ADME; details: human liver S9 fraction (HLS9), pH 7.4

Cc1c(Cl)c(C)[n+]([O-])c(Cl)c1-c1noc(-c2cc(O)c(O)c([N+](=O)[O-])c2)n1 [opicapone, 2,5‐dichloro‐3‐(5‐(3,4‐dihydroxy‐5‐nitrophenyl)‐1,2,4‐oxadiazol‐3‐yl)‐4,6‐dimethylpyridine 1‐oxide]
Formation of BIA 9-1106 (screening) (UGT 2B7): little amounts
Metabolite formation (screening) (UGT 2B17): No metabolite formation was detected
Biopharmaceutics Classification System class [1]: class II
Plasma, % of total AUC0–168 h of drug-related radioactivity ([2]; ND = not detected): 15.1%
Time of peak of unchanged opicapone in plasma ([2]; earliest time point analyzed): 2 h
Feces, % of administered dose ([2]; feces pools 0–48 h, ND = not detected): 6.25%
Urine, % of administered dose ([2]; urine pools 0–24 h, ND = not detected, 100 mg/kg): 0.1%
Km [3]: 8.2 ± 1.1 µM
Metabolite formation (screening) (UGT1A4): No metabolite formation was detected
Apparent terminal elimination half-life (t1/2) [4]: 48 to 192 min
Formation of BIA 9-1106 (screening) (UGT1A6; 20 μM opicapone): little amounts
Glucuronidation kinetics (form of the rate curve) (UGT1A6; opicapone 1 to 250 μM): linear
Cmax [5]: 7090 ng/mL
Km [6]: 20.5 ± 2.6 µM
